The source made the active and inactive calls. The rule behind the calls is not given here. Peptide text beside a SMILES is read from it. * marks the point of attachment. Cbz = O=C(OCc1ccccc1)*
Tests used:
[1] = molecular target: T1, CYP1A1 (Mus musculus, UniProt P30561); assay: (§1) Induction of Ah receptor in mouse Hepa-1c1c7 cells assessed as induction of CYP1A1 activity at 1 uM after 48 hrs by EROD assay relative to control; type: cell-based; conditions: Hepa-1c1c7 cells, probe ethoxyresorufin (EROD), read-out: FC
T1 sequence (P30561 whole entry): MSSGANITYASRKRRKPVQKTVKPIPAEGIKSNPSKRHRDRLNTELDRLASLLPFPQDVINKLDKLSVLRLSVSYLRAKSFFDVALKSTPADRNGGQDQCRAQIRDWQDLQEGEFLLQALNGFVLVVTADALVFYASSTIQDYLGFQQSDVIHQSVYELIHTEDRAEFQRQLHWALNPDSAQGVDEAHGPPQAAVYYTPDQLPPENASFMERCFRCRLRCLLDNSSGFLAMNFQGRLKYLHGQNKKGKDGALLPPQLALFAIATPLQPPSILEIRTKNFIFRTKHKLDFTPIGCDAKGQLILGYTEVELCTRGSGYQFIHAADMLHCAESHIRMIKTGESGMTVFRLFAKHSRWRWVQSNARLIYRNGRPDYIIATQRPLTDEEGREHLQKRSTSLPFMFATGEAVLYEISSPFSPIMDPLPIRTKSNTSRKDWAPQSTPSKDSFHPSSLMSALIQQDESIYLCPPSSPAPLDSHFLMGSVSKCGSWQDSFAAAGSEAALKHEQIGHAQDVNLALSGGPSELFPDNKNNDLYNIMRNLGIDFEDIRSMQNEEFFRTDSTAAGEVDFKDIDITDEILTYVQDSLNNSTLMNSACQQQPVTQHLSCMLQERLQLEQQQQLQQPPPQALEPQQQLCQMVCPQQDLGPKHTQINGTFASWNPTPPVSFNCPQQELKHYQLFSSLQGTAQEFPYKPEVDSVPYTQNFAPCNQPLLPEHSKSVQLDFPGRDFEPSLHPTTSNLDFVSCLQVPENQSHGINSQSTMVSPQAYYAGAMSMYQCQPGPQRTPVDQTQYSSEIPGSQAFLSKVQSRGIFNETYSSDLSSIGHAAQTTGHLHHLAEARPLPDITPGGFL
Summary of the method: (§2)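 Hepa1c1c7 cells at 10⁴/well grown 24 h, then given compound at one fixed concentration for 48 h. After a PBS wash, cells incubated 40 min at 37 °C with 5 µM 7-ethoxyresorufin plus 2 mM salicylamide. Resorufin fluorescence read at ex 530/em 590 nm. Fold induction = (F cells+compound − F blank)/(F control − F blank); mean ± SD, n = 3.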

[2] = Cytotoxicity against mouse Hepa-1c1c7 cells assessed as cell survival at 5 uM after 48 hrs by MTT assay; type: cell-based; conditions: read-out: Activity
Summary of the method: (§3)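 MTT (0.5 mg/ml) added for 3 h at 37 °C, formazan dissolved in DMSO and read at 590 nm. Survival (%) = (A treated − A blank)/(A untreated − A blank) × 100.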

[3] = Induction of NQO1 activity in mouse Hepa-1c1c7 cells at 1 uM after 48 hrs relative to control
[4] = Transcriptional activation of Nrf2/ARE signaling pathway in mouse Hepa-1c1c7 cells assessed as increase in cellular GSH level at 10 uM after 24 hrs by Ellman's method; type: functional, cell-based
Summary of the method: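 Hepa1c1c7 cells at 10⁶/plate grown 24 h, then given compound at 10 µM final for 24 h. Pellets extracted with 3% sulfosalicylic acid. Total GSH measured by DTNB recycling (0.6 mM DTNB, 0.2 mM NADPH, GSH reductase) as ΔA412 over 5 min against a GSH standard curve. Values normalized to Bradford protein from a parallel plate; mean ± SEM, n = 3.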

[5] = Induction of NQO1 activity in mouse Hepa-1c1c7 cells at 5 uM after 48 hrs relative to control
[6] = test system: Hepa-1c1c7; assay: Increase of Nrf2 protein level in mouse Hepa-1c1c7 cells at 10 uM for 6 hrs Western blotting relative to control; type: functional, cell-based
Summary of the method: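 Hepa1c1c7 cells exposed to compound at 10 µM for 6 h, with MG132 (25 µM) as reference. Lysates made in digitonin/EDTA with protease inhibitors; 50 µg protein run on 15% SDS-PAGE, blotted to nitrocellulose and probed for Nrf2 with β-actin loading control. Bands quantified by densitometry against untreated control, 3 experiments, independent t-test.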

[7] = Upregulation of TrxR protein expression in mouse Hepa-1c1c7 cells at 10 uM after 24 hrs by Western blotting relative to control; type: functional, cell-based
Summary of the method: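 Hepa1c1c7 cells exposed to compound at 10 µM for 24 h. Digitonin/EDTA lysates (50 µg protein) separated on 15% SDS-PAGE, blotted to nitrocellulose and probed with anti-TrxR antibody. Band intensity compared with untreated control; representative of 3 experiments.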

[8] = molecular target: T1, CYP1A1; assay: Induction of Ah receptor in mouse Hepa-1c1c7 cells assessed as induction of CYP1A1 activity at 10 uM after 48 hrs by EROD assay relative to control; type: cell-based; conditions: probe ethoxyresorufin (EROD), read-out: FC; summary of the method: as §2
[9] = test system: Hepa-1c1c7; assay: Induction of human NQO1 gene expression in mouse Hepa-1c1c7 cells co-transfected with pGL3-ARE at 10 to 25 uM after 24 hrs by luciferase reporter gene assay; type: functional, cell-based
Summary of the method: (§4)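 Hepa1c1c7 cells at about 50% confluency co-transfected with pGL3-ARE firefly luciferase (human NQO1 ARE) and pRL-CMV Renilla as transfection control. After 24 h, cells exposed to compound (10 or 25 µM). Dual luciferase read-out expressed as fold over control; mean ± SD of 3 independent transfections, t-test.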

[10] = test system: Hepa-1c1c7; assay: Induction of human NQO1 gene expression in mouse Hepa-1c1c7 cells co-transfected with pGL3-ARE at 25 uM after 24 hrs by luciferase reporter gene assay; type: functional, cell-based; summary of the method: as §4
[11] = test system: Hepa-1c1c7; assay: Induction of TrxR activity in mouse Hepa-1c1c7 cells at 10 uM after 24 hrs; type: cell-based
Summary of the method: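 Hepa1c1c7 cells treated with compound at 10 µM for 24 h. Digitonin/EDTA lysate (25 µg) incubated 20 min at 37 °C with 85 mM HEPES pH 7.6, 0.3 mM insulin, 660 µM NADPH, 2.5 mM EDTA and 5 µM human thioredoxin. Reaction quenched with DTNB in guanidine; A412 read, minus no-thioredoxin background. Fold versus control, mean ± SEM, n = 3.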

[12] = Induction of NQO1 activity in mouse Hepa-1c1c7 cells at 25 uM after 48 hrs relative to control
[13] = Cytotoxicity against mouse Hepa-1c1c7 cells assessed as cell survival at 25 uM after 48 hrs by MTT assay; type: cell-based; conditions: read-out: Activity; summary of the method: as §3
[14] = molecular target: T1, CYP1A1; assay: Induction of Ah receptor in mouse Hepa-1c1c7 cells assessed as induction of CYP1A1 activity at 5 uM after 48 hrs by EROD assay relative to control; type: cell-based; conditions: probe ethoxyresorufin (EROD), read-out: FC; summary of the method: as §2
[15] = molecular target: T2, Aryl hydrocarbon receptor (Mus musculus, UniProt P30561); assay: as §1; type: cell-based; conditions: hepa-1c1c7, 48 h, 1 µM; summary of the method: as §2
T2 sequence (P30561 whole entry): T1 sequence (P30561 whole entry)

[16] = molecular target: NAD(P)H dehydrogenase [quinone] 1 (Homo sapiens) (UniProt P15559); assay: Induction of […] NQO1 activity in mutant mouse BPrc1 cells assessed as concentration require for 2 fold induction after 48 hrs; type: cell-based
NAD(P)H dehydrogenase [quinone] 1 (Homo sapiens), sequence (P15559 whole entry): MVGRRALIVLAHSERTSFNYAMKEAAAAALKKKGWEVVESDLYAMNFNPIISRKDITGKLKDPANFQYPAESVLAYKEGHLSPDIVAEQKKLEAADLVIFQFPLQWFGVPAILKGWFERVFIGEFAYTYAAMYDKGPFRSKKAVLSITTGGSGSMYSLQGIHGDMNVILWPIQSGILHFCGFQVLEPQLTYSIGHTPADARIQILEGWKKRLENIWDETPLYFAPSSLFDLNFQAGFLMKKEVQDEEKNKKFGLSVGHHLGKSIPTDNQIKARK
Summary of the method: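 Mutant Hepa1c1c7 line (Bp^rc1, defective Ah-receptor pathway) seeded at 10⁴ cells/well for 24 h, then exposed to compound for 48 h; final DMSO ≤0.5%. Cells lysed with 0.8% digitonin/2 mM EDTA. NQO1 read by menadione-driven MTT reduction (NADP, glucose-6-phosphate regenerating system, FAD, pH 7.4), stopped after 5 min with dicoumarol, A590. Activity taken relative to blank and control wells; CD = concentration doubling basal activity; mean ± SD of 3 determinations.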

[17] = test system: Hepa-1c1c7; assay: Increase of Nrf2 protein level in mouse Hepa-1c1c7 cells at 10 uM for 6 hrs Western blotting relative to control

| SMILES | viability at 48 h, 5 µM [2] | Activity [4] | fold change (FC) [5] | Activity [6] | fold induction at 48 h, 10 µM [8] | Activity [9] | further results |
| --- | --- | --- | --- | --- | --- | --- | --- |
| COc1cc(OC)c2c(c1)O/C(=C\c1ccccc1OC)C2=O | 82% | – | – | – | – | – | fold induction at 48 h, 1 µM [1]: 1.56; fold change (FC) [3]: 2.21 |
| COc1cc(OC)c2c(c1)O/C(=C\c1ccccc1O)C2=O | 102% | Active | 5.28 | Active | 1.87 | Active | Activity [7]: Active |
| O=C1/C(=C/c2ccccc2O)Oc2cc(O)cc(O)c21 | 102% | Active | 2.92 | Active | 1.1 | Active | Activity [10]: Active |
| O=C1/C(=C/c2ccccc2O)Oc2ccccc21 | 110% | – | 1.41 | – | – | inactive | Activity [11]: inactive; fold change (FC) [12]: 1.61; viability at 48 h, 25 µM [13]: 102%; fold induction at 48 h, 5 µM [14]: 1.4 |
| C[S+]([O-])CCCCN=C=S (stereo unspecified) [SULFORAPHANE] | – | – | – | Active | – | inactive | Activity [15]: 0.92; Activity [16]: inactive |
| CC(C)C[C@@H](C=O)NC(=O)[C@H](CC(C)C)NC(=O)[C@H](CC(C)C)NC(=O)OCc1ccccc1 (Cbz-Leu-Leu-Leu-aldehyde) | – | – | – | – | – | – | Activity [17]: Active |
| COc1cc(OC)c2c(c1)O/C(=C\c1ccccc1)C2=O | 93% | Active | 7.7 | Active | 2.04 | Active | Activity [7]: Active |
